One may read the EC50 as the concentration that produces a half-maximal response. Broadly, the Ki is a measure of affinity in units of concentration, obtained from inhibition or displacement.

The values that follow come from paper PMC3216638 (Regulatory peptides, 2009).

Common to all, as to assay type: cell-based, Homo sapiens
Experiment [1] concerns hMC4R/TM4 hMC2R. Briefly: cAMP accumulation. Conditions: read-out: THIQ (EC50 (nM)); HEK293 cells, 1 h, 37°C, 1 mM IBMX; agonist. Put shortly: (§1)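 HEK293 cells stably expressing FLAG-tagged hMC4R chimeras, with one TM swapped for the homologous hMC2R segment, were selected with G418. Cells were incubated in EBSS with test compound (10−10–10−6 M) and 10−3 M IBMX for 1 h at 37°C. The reaction was stopped with ice-cold ethanol and the supernatant dried under nitrogen at 55°C. Duplicate wells, three separate experiments; sigmoid variable-slope fit.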
(Changes in cAMP serve as a functional read-out for many G protein-coupled receptors.)

The subject of experiment [2] is hMC4R/TM5 hMC2R. Briefly: cAMP accumulation. As to conditions: read-out: THIQ (EC50 (nM)); HEK293 cells, 1 h, 37°C, 1 mM IBMX; agonist. The essentials:
as §1

Experiment [3] has as its system hMC4R/TM2 hMC2R. Briefly: […]-NDP-MSH displacement on transfected cells. As to conditions: read-out: THIQ Ki; whole HEK293 cells, MEM with 0.2% BSA, 1 h.
Experiment [4] has as its system hMC4R/TM2 hMC2R. The experiment in a line: cAMP accumulation. As to conditions: read-out: THIQ (EC50 (nM)); HEK293 cells, 1 h, 37°C, 1 mM IBMX; agonist. Put shortly: as §1
The subject of experiment [5] is hMC4R/TM3 hMC2R. Briefly: cAMP accumulation. As to conditions: read-out: THIQ (EC50 (nM)); HEK293 cells, 1 h, 37°C, 1 mM IBMX; agonist. Put shortly:
as §1

Experiment [6] concerns hMC4R/TM3 hMC2R. Briefly: […]-NDP-MSH displacement on transfected cells. Conditions: read-out: THIQ Ki; whole HEK293 cells, MEM with 0.2% BSA, 1 h.
Experiment [7] deals with hMC4R/TM4 hMC2R. The experiment in a line: […]-NDP-MSH displacement on transfected cells. Conditions: read-out: THIQ Ki; whole HEK293 cells, MEM with 0.2% BSA, 1 h.
The subject of experiment [8] is hMC4R/TM6 hMC2R. The experiment in a line: cAMP accumulation. As to conditions: read-out: THIQ (EC50 (nM)); HEK293 cells, 1 h, 37°C, 1 mM IBMX; agonist. Put shortly:
as §1

Experiment [9] concerns hMC4R/TM5 hMC2R. Briefly: […]-NDP-MSH displacement on transfected cells. As to conditions: read-out: THIQ Ki; whole HEK293 cells, MEM with 0.2% BSA, 1 h.
Experiment [10] has as its system hMC4R/TM6 hMC2R. Briefly: […]-NDP-MSH displacement on transfected cells. As to conditions: read-out: THIQ Ki; whole HEK293 cells, MEM with 0.2% BSA, 1 h.

For `O=C(N[C@H](Cc1ccc(Cl)cc1)C(=O)N1CCC(Cn2cncn2)(C2CCCCC2)CC1)[C@H]1Cc2ccccc2CN1` [THIQ, N-(3R)-1 4-tetrahydroisoquinolinium-3-ylcarbonyl-(1R)-1-(4-chlorobenzyl)-2-4-cyclohexyl-4-(1H-1,2,4-triazol-1-ylmethyl)piperidin-1-yl-2-oxoethylamine], the EC50 in experiment [1] is 3.5 ± 0.3 nM; in [2], 3.9 ± 0.4 nM; in experiment [4] it was 3.1 ± 0.3 nM; in experiment [5] it was 91 ± 6.2 nM; in [8], 2.8 ± 0.6 nM. Further, the Ki was 6.2 ± 0.2 nM in experiment [3]; 76.2 ± 17.3 nM in experiment [6]; 7.2 ± 2.3 nM in experiment [7]; 6.7 ± 3.4 nM in experiment [9]; 5.3 ± 0.2 nM in experiment [10].
